From publication PMC3920694 (Iranian Journal of Pharmaceutical Research : IJPR, 2013) come the findings set out here.

Series [1] concerns PC3 (Human prostate adenocarcinoma). The experiment in a line: LDH assay cytotoxicity, PC3. The format is cell-based.
In series [2] the test system is HUVEC (Human umbilical vein endothelial cell). The experiment in a line: LDH assay cytotoxicity, HUVEC. The format is cell-based. The settings on record: read-out: IC50 HUVEC.
The test system of series [3] is HT29 (Human colon carcinoma). The experiment in a line: LDH assay cytotoxicity, HT29. It counts as cell-based. The settings on record: HT-29, read-out: IC50 HT29.
In series [4] the test system is HepG2 (Human hepatocyte cancer cell line). The experiment in a line: LDH assay cytotoxicity, HepG2. The settings on record: HepG2, read-out: IC50 HepG2. The format is cell-based.
Series [5] relates to HL60 (Human promylocyteic leukemia). Description: LDH assay cytotoxicity, HL60. The format is cell-based. The settings on record: HL-60, read-out: IC50 HL60.
For series [6], the system named is Hela (Human cervix carcinoma). The experiment in a line: LDH assay cytotoxicity, Hela. The format is cell-based. The settings on record: read-out: IC50 Hela.
In series [7] the test system is Jurkat (Human Acute T-cell leukemia). The experiment in a line: cells. The settings on record: read-out: IC50 Jurkat. The format is cell-based.
Series [8] deals with K562 (Human chronic myelogenom leukemia). The experiment in a line: LDH assay cytotoxicity, K562. It counts as cell-based. The settings on record: K562, read-out: IC50 K562.
In series [9] the test system is leukemia cell lines (HL60, K562 and Jurkat). The experiment in a line: Trypan blue exclusion, leukemia cell lines. The settings on record: 48 h; compared with structural isomer A; Figures 7-9. The format is cell-based, Human.
The test system of series [10] is PC3 (Human prostate adenocarcinoma). Description: Trypan blue exclusion, PC3. It counts as cell-based. The settings on record: 48 h; Figure 4. A digest of the protocol: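 Cells kept in DMEM with 10% FBS and antibiotics at 37°C, 5% CO2. About 0.75 × 10^5 cells/mL were seeded in 6-well plates and exposed to test compound at several concentrations for 48 h. Cells were then collected, resuspended in 0.4% trypan blue, and unstained cells counted by inverted microscopy. Percent viability was expressed relative to a temozolomide reference control.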

For series [11], the system named is cancer cell lines (PC3, HT29, Hela, HL60, Jurkat, K562, MCF7, HepG2). Description: LDH assay cytotoxicity, span over the eight cancer cell lines. It counts as cell-based. The settings on record: Homo sapiens, read-out: IC50 on cancer cell lines (range over the eight lines). The gist of the method:
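Cells grown in DMEM with 10% FBS and penicillin/streptomycin at 37°C, 5% CO2. Test compound at 1, 5, 10, 25, 50 and 100 μM for 24 and 48 h. Medium transferred and mixed with LDH reagent plus catalyst (1:45), 30 min in the dark at room temperature. Absorbance read at 490 nm with 630 nm background subtraction. Cell-free medium served as negative control.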

In series [12] the test system is MCF7 (Human breast adenocarcinoma). Description: LDH assay cytotoxicity, MCF7. It counts as cell-based.
Where [13] appears, read: Homo sapiens, read-out: IC50 PC3, LDH assay, incubation 24 and 48 h described.

Where two headings read alike, the source gives them in different places.

For the compound `O=[N+]([O-])c1ccc(N=NNc2cccc(O)c2)cc1` [A, 1-(4-nitrophenyl)-3-(3-hydroxyphenyl)triazene], the IC50 (in general, the concentration at which inhibition is half-maximal) in series [1] (setting [13]) came out at 1240 ± 200 nM; in series [2], 4400 ± 1310 nM; in series [3] it was 2820 ± 490 nM; in series [4], 1120 ± 300 nM; in [5], 2300 ± 510 nM; in series [6], 8870 ± 2100 nM. Besides, the results for the IC50 in [7] and in [8] were 1200 ± 400 nM and 2100 ± 700 nM, respectively.
In the case of `O=[N+]([O-])c1ccc(N=NNc2ccccc2O)cc1` [B, 1-(4-nitrophenyl)-3-(2-hydroxyphenyl)triazene], the IC50 worked out at 3290 ± 1300 nM in [1] (setting [13]); 3220 ± 1100 nM in series [2]; 3370 ± 1650 nM in series [3]; 1890 ± 780 nM in series [4]; 1360 ± 340 nM in [5]; 4200 ± 1400 nM in [6]. In addition, the IC50 in series [7] came out at 1050 ± 980 nM; in [8], 1130 ± 670 nM. In series [9], the “effectiveness on leukemia cell lines (HL60, K562 and Jurkat) by trypan blue exclusion” value is “more effective”.
Regarding `CCOc1ccccc1N=NNc1ccccc1OCC` [C, 1,3-bis(2-ethoxyphenyl)triazene], the IC50 in series [1] (setting [13]) worked out at 590 nM; in series [1] (read-out: IC50 PC3, LDH assay, incubation 24 and 48 h described), 560 ± 200 nM; in [2] it was 12600 ± 2800 nM; in [3] it was 2550 ± 1330 nM; in series [4], 3330 ± 1300 nM; in [5] it was 2620 ± 960 nM. Besides, the IC50 was 560 to 3330 nM in series [11]; 2540 ± 1200 nM in [6]; 1690 ± 1020 nM in [7]; 1660 ± 800 nM in series [8]; 590 ± 120 nM in series [12] (read-out: IC50 MCF7, LDH assay, incubation 24 and 48 h described). The “cytotoxic activity on PC3 by trypan blue exclusion” value in series [10] is reported as “high”.
Take `N#Cc1ccccc1N=NNc1ccccc1C#N` [D, 1,3-bis (2-cyanophenyl) triazene]: the IC50 in series [1] (setting [13]) is 1040 ± 110 nM; in series [2], 1140 ± 400 nM; in series [3] it was 2030 ± 1050 nM; in series [4] it was 1490 ± 420 nM; in series [5], 1340 ± 440 nM; in [6], 2390 ± 1350 nM. Further, the IC50 in [7] was determined as 1440 ± 710 nM; in series [8] it was 1040 ± 380 nM.
Regarding `O=[N+]([O-])c1ccc(N=NNCCO)cc1` [E, 1-(4-nitrophenyl)-3-(2-hydroxyethyl)triazene], the IC50 is 3000 ± 1010 nM in [1] (setting [13]); 5050 ± 1800 nM in [2]; 8250 ± 2200 nM in series [3]; 4200 ± 1200 nM in series [4]; 2810 ± 990 nM in series [5]; 3000 to 15500 nM in [11]. Further, the IC50 in series [6] came to 15500 ± 3010 nM; in series [7], 4500 ± 1670 nM; in series [8] it was 9870 ± 2080 nM.
`COc1ccccc1N=NNc1ccccc1OC` [F, 1,3-Bis(2-methoxyphenyl)triazene]: the IC50 was found to be 7000 ± 2200 nM in series [1] (setting [13]); 4590 ± 1760 nM in series [2]; 2260 ± 1520 nM in series [3]; 1450 ± 650 nM in series [4]; 1300 ± 500 nM in series [5]; 6850 ± 2800 nM in [6]. In addition, the IC50 in series [7] is 1610 ± 900 nM; in series [8], 1660 ± 490 nM.
For the compound `c1ccc(N=NNc2ccccc2)cc1` [G, 1,3-diphenyltriazene], the 50% inhibitory concentration (IC50) in [1] (Homo sapiens, read-out: IC50 PC3) amounted to 4130 ± 1800 nM; in [2] it was 7430 ± 2100 nM; in series [3], 9400 ± 2300 nM; in series [4], 3940 ± 1450 nM; in series [5], 3400 ± 1960 nM; in [6], 4880 ± 1500 nM. The IC50 was 5530 ± 1440 nM in series [7]; 6330 ± 2410 nM in series [8]; 1570 ± 340 nM in [12] (Homo sapiens, MCF7, read-out: IC50 MCF7).
Turning to `Cn1nnc2c(C(N)=O)ncn2c1=O` [TMZ, Temozolomide, reference compound], the IC50 came to 1390 ± 690 nM in [1] (setting [13]); 4850 ± 1780 nM in [2]; 17200 ± 3200 nM in series [3]; 2590 ± 1300 nM in series [4]; 3540 ± 1560 nM in [5]; 8880 ± 2200 nM in series [6]. Moreover, the IC50 worked out at 2070 ± 1340 nM in series [7] and 3820 ± 1600 nM in series [8].
